Screening data as filed in PubChem BioAssay.
IDE inh – inhibitors of human insulin-degrading enzyme in cells; HEK cells, FAbetaB cleavage, fluorescence polarization; AID 434962; inhibition, % at 5.59 µM; P14735; 320,000 tested, 0.41% active;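 active = percent inhibition above the average of all tested compounds plus 3 SD, set per screening campaign, cut at about 16% in these data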;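 note: IDE supplied by intact live HEK cells; FP after avidin binding of uncleaved biotin substrate so inhibition keeps polarization high; 0% = DMSO wells and 100% = 60 µM reference IDE inhibitor Ii1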
TPT1 inhibitor – inhibitors of Candida albicans tRNA 2'-phosphotransferase TPT1. recombinant caTPT1, FP RNA substrate dephosphorylation. inhibition, % at 5 µM. 300,000 tested, 0.81% active. AID 1962;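 active = inhibition above the mean of all tested compounds plus 3 SD, set per screening campaign, cut at about 24% in these data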;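 note: plate controls were DMSO alone for no effect and ferristatin control at 100 nM for full effect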
TbMetRS inhib – blocks T. brucei methionyl-tRNA synthetase activity; purified T. brucei MetRS, ATP depletion, Kinase-Glo luminescence; inhibition, % at 11.9 µM; 360,000 tested, 0.4% active; AID 624268;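 active = inhibition above a per-plate cutoff of the control wells' mean inhibition plus 3 SD, cut at about 5.5% in these data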;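 note: 0% = DMSO wells median and 100% = median of wells with control inhibitor compound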
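Dosing: 11.9 µM single point; system: parasite MetRS enzyme; technique: luminescence of leftover ATP; times: 15 min enzyme-compound preincubation, 2 h reaction, 10 min detection, 25 °C; replicates: each compound tested once; read-out basis: percent inhibition relative to median high and low control wells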
HNF4A DNA FP – change in binding of human HNF4 alpha to DNA; P41235; HNF4a-FITC DNA binding, fluorescence polarization, 1 h; activity change, % at 10 µM; 360,000 tested, 0.3% active; in the data active = activity change above about 30%, passing the limit was not always enough
Target sequence (P41235 whole entry, looked up): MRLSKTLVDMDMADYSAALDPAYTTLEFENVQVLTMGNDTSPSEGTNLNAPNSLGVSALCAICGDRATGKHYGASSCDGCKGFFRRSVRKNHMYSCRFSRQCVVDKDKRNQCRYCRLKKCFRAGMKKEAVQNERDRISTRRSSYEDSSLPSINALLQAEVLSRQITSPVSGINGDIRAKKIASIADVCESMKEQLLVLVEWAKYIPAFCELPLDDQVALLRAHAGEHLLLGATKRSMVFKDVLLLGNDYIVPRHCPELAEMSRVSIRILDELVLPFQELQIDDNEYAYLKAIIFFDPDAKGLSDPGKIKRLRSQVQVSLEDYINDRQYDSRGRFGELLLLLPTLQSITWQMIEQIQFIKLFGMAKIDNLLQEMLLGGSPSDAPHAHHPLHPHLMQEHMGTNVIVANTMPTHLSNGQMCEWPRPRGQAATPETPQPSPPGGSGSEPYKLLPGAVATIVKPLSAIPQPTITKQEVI
IDE cell activ – boosts human insulin-degrading enzyme activity in HEK cells; FAbeta-B cleavage, fluorescence polarization; 0% vehicle, 100% cell-free pure enzyme wells; AID 493087; 340,000 tested, 0.073% active; activation, % at 5.96 µM;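 active = activation above the mean of all tested compounds plus 3 SD, set per screening campaign, cut at about 17% in these data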
CSN deneddyl inh – CSN deneddylation inhibition | Q92905 | Purified CSN, SCF-Nedd8-OG deneddylation, fluorescence polarization | inhibition, % at 12.5 µM | 360,000 tested, 0.38% active;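 active = pattern-corrected inhibition above about 35%, with an unprinted fluorescence ratio check between 0.5 and 1.5, limit read from the data, passing the limit was not always enough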;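 note: 0% = enzyme with substrate and 100% = substrate without enzyme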
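Schedule: reaction 90 min, room temperature / Assay system: HEK293T-derived human Csn5 enzyme / Input: Csn5 at 0.24 nM final / Measure: inhibition of Csn5 cleavage, % / Control set: substrate-only high control, full reaction low control / Technique: fluorescence polarization of the substrate / Buffer or medium: Tris/NaCl/DTT buffer, pH 7.5 / Reagent: SCFSkp2-Nedd8OG substrate at 10 nM final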
caTPT1 confirm – TPT1 (C. albicans) inhibition, confirmation; inhibition, % at 5 µM; AID 2149; recombinant caTPT1, fluorescence polarization, RNase T1 coupled; 2,400 tested, 74% active; shares compounds with TPT1 inhibitor;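 active = inhibition above the primary screen limit, the mean inhibition of all tested compounds plus 3 SD, cut at about 25% in these data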
RNase T1 counter – blocks Aspergillus oryzae RNase T1, a TPT1 counter-screen. shares compounds with TPT1 inhibitor. RNase T1 cleavage, fluorescence polarization, 1536-well. inhibition, % at 5 µM. 2,400 tested, 83% active;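 active = inhibition above the solvent-only control well mean plus 3 SD, limit set per screening run, cut at about 23% in these data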;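 note: plate controls were DMSO wells with enzyme for no effect and wells without RNase T1 for full effect; inhibitors block cleavage so intact labeled substrate keeps polarization high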
An asterisk follows results filed as active. An excerpt weighted towards active compounds, which were near 1.7% of everything screened.

How did COc1ccc(OC)c(/C=C2/Sc3ccccc3C2=O)c1 do in these assays?
IDE inh: 13; TPT1 inhibitor: 111*; TbMetRS inhib: 0; HNF4A DNA FP: 75; IDE cell activ: -62; CSN deneddyl inh: 63; caTPT1 confirm: 101*; RNase T1 counter: 102*

Results for O=C(CNC(=O)C1COc2ccccc2O1)N/N=C\c1ccc(Br)cc1 (stereo not given) ?
IDE inh: 3; TPT1 inhibitor: 2; TbMetRS inhib: 1; HNF4A DNA FP: 1; IDE cell activ: 3; CSN deneddyl inh: 5

How did COc1cc(C2C(C#N)=C(N)N(c3ccc(F)cc3)C3=C2S(=O)(=O)CC3)ccc1O (stereo not given) do in these assays?
IDE inh: 2; TPT1 inhibitor: 32*; TbMetRS inhib: 1; HNF4A DNA FP: 15; IDE cell activ: 0; CSN deneddyl inh: 13; caTPT1 confirm: 13; RNase T1 counter: 26*

Results for C[C@]12C=CC(=O)C=C1CC[C@@H]1C2=CC[C@]2(C)[C@@H](C(=O)CN3CCN(c4cc(N5CCCC5)nc(N5CCCC5)n4)CC3)CC[C@@H]12 ?
IDE inh: -1; TPT1 inhibitor: 31*; TbMetRS inhib: 0; HNF4A DNA FP: 6; IDE cell activ: 0; CSN deneddyl inh: 5; caTPT1 confirm: 29*; RNase T1 counter: 41*

How did CC(=O)Oc1cccc(N2C(=O)c3cccc4c([N+](=O)[O-])ccc(c34)C2=O)c1 do in these assays?
IDE inh: 12; TPT1 inhibitor: 43*; TbMetRS inhib: 1; HNF4A DNA FP: -17; IDE cell activ: -8; CSN deneddyl inh: -6; caTPT1 confirm: 43*; RNase T1 counter: 59*

Results for O=C(C[n+]1cc(Br)cc2ccccc21)c1ccc(Br)cc1 ?
IDE inh: 5; TPT1 inhibitor: 27*; TbMetRS inhib: 0; HNF4A DNA FP: -1; IDE cell activ: 1; CSN deneddyl inh: 4; caTPT1 confirm: 36*; RNase T1 counter: 48*

How did CCOc1ccc(N2C(=O)CS/C2=C(\C(Cl)=C(Cl)Cl)[N+](=O)[O-])cc1 do in these assays?
IDE inh: -4; TPT1 inhibitor: 54*; TbMetRS inhib: 0; HNF4A DNA FP: 35*; IDE cell activ: 6; CSN deneddyl inh: 14; caTPT1 confirm: 58*; RNase T1 counter: 70*

Results for O=C(CCc1nc2ccccc2[nH]1)N1CCN(C(=O)c2ccco2)CC1 ?
IDE inh: -3; TPT1 inhibitor: 4; TbMetRS inhib: -1; HNF4A DNA FP: 4; IDE cell activ: 2; CSN deneddyl inh: 0

Results for Cc1ccc(S(=O)(=O)c2c(N)n(Cc3ccco3)c3nc4ccccc4nc23)cc1 ?
IDE inh: 7; TPT1 inhibitor: 27*; TbMetRS inhib: 1; HNF4A DNA FP: -12; IDE cell activ: -15; CSN deneddyl inh: -13; caTPT1 confirm: 18; RNase T1 counter: 29*

Results for CCc1nc2ccc(C(=O)NC3CCN(Cc4ccccc4)CC3)cn2c1N(C)Cc1cc2ccccc2s1 ?
TbMetRS inhib: 0; HNF4A DNA FP: 0; CSN deneddyl inh: -1

Results for CCC(c1nnnn1Cc1ccco1)N(CCc1ccccc1)Cc1cc2cc(C)ccc2[nH]c1=O (stereo not given) ?
IDE inh: -6; TPT1 inhibitor: 12; TbMetRS inhib: 0; HNF4A DNA FP: -1; IDE cell activ: 3; CSN deneddyl inh: 7

How did COc1cc(/C=C2\C(=O)ON=C2c2ccccc2)cc(Cl)c1O do in these assays?
IDE inh: 12; TPT1 inhibitor: 35*; TbMetRS inhib: 0; HNF4A DNA FP: -2; IDE cell activ: -13; CSN deneddyl inh: 2; caTPT1 confirm: 123*; RNase T1 counter: 128*

Results for Cc1ccc(N/C=C/c2onc(C)c2[N+](=O)[O-])cc1 ?
IDE inh: -2; TPT1 inhibitor: 49*; TbMetRS inhib: 0; HNF4A DNA FP: 12; IDE cell activ: 5; CSN deneddyl inh: 6; caTPT1 confirm: 56*; RNase T1 counter: 68*

How did O=C(/C=C/c1cn(CC(O)CN2CCCCC2)c2ccccc12)c1cccs1 (stereo not given) do in these assays?
IDE inh: 11; TPT1 inhibitor: 64*; TbMetRS inhib: 0; HNF4A DNA FP: 22; IDE cell activ: -11; CSN deneddyl inh: 34; caTPT1 confirm: 65*; RNase T1 counter: 72*
